Assay outcomes from PubChem.
TROY NFkB inh: inhibitors of TROY-driven NF-kB signaling, primary screen, Q293 LMP1-TROYcd cells, NF-kB luciferase, uHTS | Q293 LMP1-TROYcd NF-kB luciferase reporter, 4 h | inhibition, % at 10 µM | 360,000 compounds, 0.98% hits | AID 1347056, 2019;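 active means compounds whose plate-normalised and pattern-corrected inhibition of the luciferase reporter signal at the single screening dose is 50% or more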
EWS-Fli block: EWS/Fli-driven NR0B1 reporter inhibitors, primary screen, A673 cells, NR0B1 luciferase, luminescence, MLPCN library; inhibition, % at 12.6 µM; viability-normalised; 350,000 compounds, 0.67% hits; AID 651661, 2012;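 active means mean inhibition of at least 50% after viability correction, with every replicate also passing that limit; inconclusive means mean reaches 50% but only one of two replicates passes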;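 further: firefly luciferase signal divided by Alamar Blue viability fluorescence both relative to DMSO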
TWEAK Fn14 block: inhibitors of TWEAK-Fn14 signaling, primary screen, luciferase reporter cells, uHTS | AID 1159606, 2016 | inhibition, % at 10 µM | TWEAK-stimulated Fn14 reporter cells, luciferase luminescence, 8 h | 360,000 compounds, 2% hits; in the data active means inhibition above about 50%
LGR2 antag: inhibitors of bursicon-induced LGR2 CRE-luciferase signal, primary screen, cell-based, HEK293, CRE-luciferase reporter, bursicon stimulation; bursicon-stimulated, 4 h; inhibition, % at 9.99 µM; 380,000 compounds, 0.35% hits;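 active means drop in luminescence signal, shown as inhibition above about 50% in the replicate tests, limit read from the data, passing the limit was not always enough; inconclusive means probably only some replicates passing the limit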;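 further: agonist challenge used bursicon conditioned medium at about half maximal strength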
XiGFP reactiv: activators of inactive X chromosome reactivation, primary screen, imaging, XiGFP fibroblasts, GFP high-content imaging, set 2; XiGFP mouse fibroblasts, % GFP-positive cells imaging, 3 d; cells co-treated with 5-aza-dC sensitizer; scaled so ellipticine positive control = 100%; 360,000 compounds, 0.055% hits; AID 743238, 2013; activation, % at 7.58 µM;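 active means mean normalized replicate activation at least 10% and every replicate at or above 10%; inconclusive means only one of the two criteria met; inactive means mean below 10% and not all replicates reach 10%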
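Material: SV40-immortalized XiGFP fibroblast cells, line 68-5-11 | Buffer or medium: DMEM containing 5-aza-dC | Dosing: One concentration, pinned | Times: 3 d treatment, 15 min room-temperature fixation | Controls: Ellipticine 6 µM positive control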
FN deposition inh: inhibitors of fibronectin matrix deposition, primary screen, AH1F cells, Alexa488-fibronectin fluorescence, plate reader; AH1F fibroblasts, overnight; inhibition, % at 12.6 µM; 350,000 compounds, 0.086% hits; AID 743247, 2014;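 active means mean inhibition across replicates of 30% or more, regardless of how many single replicates reach that level; inconclusive means mean under 30% yet at least half of replicates reach 30%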
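Measured by – fluorescence 485/525 nm · System – AH1F fibroblast monolayer, labelled fibronectin deposition · Amount – 10000 cells per well · Buffer or medium – serum-reduced DMEM (2% serum) · Doses – single dose, pinned · Also added – fluorescent fibronectin at 24 nM final · Schedule – 1 h cell attachment, overnight exposure to compound and label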
Numbers stand for hits; . = inactive; ? = inconclusive; / = no result shown. In the library only some 2.3% were active in any assay of this set; here they are far more common.

SMILES	TROY NFkB inh	EWS-Fli block	TWEAK Fn14 block	LGR2 antag	XiGFP reactiv	FN deposition inh
O=C(NC1CCCCC1)C(c1cccnc1)N(C(=O)CCl)c1ccc(F)cc1 (stereo unspecified)	.	57	.	.	.	.
Cc1cc(C(=O)Nc2cccc3c2O[C@@H](CN(C)S(=O)(=O)c2ccc(F)cc2)[C@@H](C)CN([C@@H](C)CO)C3=O)n(C)n1	/	.	/	.	.	/
COc1ccc(CN(C2CCCC2)S(=O)(=O)c2ccc(-n3cnnn3)cc2)cc1OC	.	/	.	/	/	31
CCc1ccc(CN(C)C(=O)c2cc(COc3cccc4cnccc34)on2)cc1	.	/	57.5	.	.	.
CC1=C(CC(=O)c2ccc(Cl)cc2)C(=O)c2ccccc2C1=O	70	/	72	/	/	.
CCC(=O)N1[C@H](C#N)[C@H](c2ccccc2-c2ccccc2)[C@H]1CO	/	.	/	.	.	.
Cc1ccc(C(=O)/C=C/Nc2ccccn2)cc1	.	/	101.6	/	/	/
COc1ccccc1N1CCN(C(=S)Nc2cccc(C)c2)CC1	61	.	63	.	.	.
Cc1csc(NC(=O)CSc2nnc(-c3ccco3)n2C)n1	81	/	86	/	/	.
COc1ccc(CN(C)C[C@H]2OCCCC[C@@H](C)Oc3ccc(NC(=O)Nc4c(C)noc4C)cc3C(=O)N([C@H](C)CO)C[C@H]2C)cc1	/	.	/	.	.	/
Cn1c(=O)c2c(nc(N3CCc4ccccc4C3)n2Cc2ccccc2F)n(C)c1=O	.	/	61.0	/	/	.
Cc1sc2ncnc(N3CCC(C(=O)NNC(=O)COc4cccc(C(F)(F)F)c4)CC3)c2c1C	.	.	56	.	.	.
CCOc1ccc(C(C(=O)NCC2CCCO2)N(C(=O)c2snc(C(N)=O)c2N)c2ccccc2F)cc1 (stereo unspecified)	.	.	57.1	.	.	.
O=C(Nc1cccc(Oc2ccc(C(=O)O)c(C(=O)O)c2)c1)c1ccc(-c2ccccc2)cc1	.	.	.	56	.	.
O=C(CN1CCOCC1)N[C@@H]1CC[C@H](CCn2cc(C3CCCC3)nn2)O[C@H]1CO	/	/	/	.	.	.
Cc1sc2ncnc(N3CCN(S(=O)(=O)c4ccc(C(C)(C)C)cc4)CC3)c2c1C	.	.	.	.	.	.
C[C@H]1CN([C@@H](C)CO)C(=O)c2cccc(NS(C)(=O)=O)c2O[C@H]1CN(C)CC1CC1	/	.	/	.	.	.
O=S(=O)(Nc1ccc(O)c(Sc2nc3ccccc3s2)c1)c1cccc2ccccc12	67	/	50	.	.	.
COCC(=O)N(C)C[C@@H]1Oc2ncc(Br)cc2C(=O)N([C@H](C)CO)C[C@@H]1C	/	.	/	.	.	/
O=C(Oc1cc2oc(=O)cc(-c3ccccc3)c2cc1Cl)C1CCCCC1	.	/	.	/	/	/
O=C(C[C@H]1C=C[C@H](NC(=O)C2CC2)[C@@H](CO)O1)NC1CCC1	/	.	/	.	.	.
O=[N+]([O-])c1ccc(-c2cnc(SC(c3ccccc3)c3ccccc3)[nH]2)cc1	62	.	79	?	.	.
CC(C)(C)OC(=O)NCC(=O)Oc1cc2oc(=O)cc(-c3ccccc3)c2cc1Cl	.	.	80	.	.	.
C/C=C/c1ccc([C@H]2[C@H](CO)N(S(=O)(=O)Cc3ccccc3)C23CN(C(=O)C2CC2)C3)cc1	/	/	/	/	.	.
O=C(NCC[C@H]1CC[C@@H](NS(=O)(=O)c2ccccc2)[C@@H](CO)O1)c1ccccc1F	/	.	/	.	.	.
SMILES	TROY NFkB inh	EWS-Fli block	TWEAK Fn14 block	LGR2 antag	XiGFP reactiv	FN deposition inh
C[C@@H]1CCCCO[C@H](CN(C)C(=O)c2ccncc2)[C@H](C)CN([C@H](C)CO)C(=O)c2cc(NC(=O)CCC(F)(F)F)ccc2O1	/	.	/	.	.	.
Cn1c(N)c(C(=O)CSc2nn(-c3ccc(F)cc3)c(=S)s2)c(=O)n(C)c1=O	.	.	59.5	.	.	.
C[C@H]1CN([C@@H](C)CO)C(=O)c2cccc(NC(=O)C3CCOCC3)c2O[C@H]1CN(C)S(=O)(=O)c1ccc(F)cc1	/	.	/	.	.	/
CC(C)c1nnc(NC(=O)c2sc3ccccc3c2Cl)s1	.	/	.	/	/	/
CN(C)C(=O)c1cccc(-c2ccc3nncn3c2)c1	.	.	.	.	.	.
O=C(CCCN1C(=O)/C(=C/c2ccccc2Cl)SC1=S)Nc1cccnc1	.	/	.	.	.	/
O=C(c1ccccn1)N1CC[C@@H]2[C@@H](CO)Nc3ccc(-c4ccccc4)cc3[C@@H]21	/	.	/	.	.	.
Cc1oc2c(c(=O)c1C)C(=O)CC(c1ccccc1)C2 (stereo unspecified)	.	/	.	/	/	/
Cc1ccc(C)c(Nc2cc(C)nc(-c3ccccc3O)n2)c1	.	62	.	.	.	.
COc1ccc(NC(=O)Nc2ccc3c(c2)CC(=O)N([C@H](C)CO)C[C@H](C)[C@@H](CN(C)CC2CC2)O3)cc1	/	.	/	.	.	/
Cc1ccc(C(=O)OC(C)C(=O)NC2CCCCC2)cc1S(=O)(=O)N1CCCCC1 (stereo unspecified)	.	.	.	.	.	.
c1ccc(-c2csc3ncnc(NCCCN4CCOCC4)c23)cc1	.	/	.	/	/	/
CCCN1[C@@H]2c3ccc(-c4cncnc4)c(=O)n3C[C@@H]2[C@@H](CO)[C@@H]1C(=O)OC	/	.	/	.	.	/
O=C(/C(=C/c1ccc(Cl)cc1)c1nc2ccccc2[nH]1)c1ccccc1	.	/	79	/	/	.
CC(=O)c1c(C)[nH]c(C(=O)OCC(=O)Nc2cc(S(=O)(=O)N3CCCC3)ccc2Cl)c1C	.	/	.	.	.	.
c1ccc(-c2noc(C3CCC3)n2)nc1	.	.	.	.	.	.
CC(C)(C)C(=O)NC(=S)NNC(=O)c1sc2ccccc2c1Cl	86	/	100	/	/	/
O=c1cc(-c2ccco2)oc2c1ccc1ccccc12	.	/	.	/	/	.
COc1ccc(C(C)(C)C)cc1NC(=O)CNc1cccc2ccccc12	.	/	58.3	.	.	.
Cc1ccc(C(=O)N/C(=C\c2ccc(-c3cccc([N+](=O)[O-])c3)o2)C(=O)NCCCN(C)C)cc1	.	.	.	/	.	.
CNC[C@@H]1OCCCC[C@H](C)Oc2ccc(N(C)C)cc2C(=O)N([C@@H](C)CO)C[C@@H]1C	/	.	/	.	.	/
Cc1ccc2c(c1)c(/C=C/c1cc[n+](C)cc1)c(C)n2C	.	57.1	.	.	105.8	.
Cc1ccc(Oc2cc([N+](=O)[O-])cc3c2C(=O)Nc2ccccc2O3)cc1	.	/	56	.	.	.
COc1ccc(S(=O)(=O)N(C)C[C@@H]2OCCCC[C@@H](C)Oc3ccc(NS(=O)(=O)c4ccc(C)cc4)cc3C(=O)N([C@H](C)CO)C[C@@H]2C)cc1	/	.	/	.	.	/
Cc1sc2ncnc(N3CCC(C(=O)Nc4ccc(OC(F)F)c(Cl)c4)CC3)c2c1C	51	.	.	?	.	.
